INS promoter inh: inhibitors of insulin promoter-driven GFP, primary screen, imaging, TRM-6 cells (human fetal islet line), eGFP reporter, cell count; 0.9% of 130,000 active; inhibition, % at 2 µM; reporter expression induced with tamoxifen; AID 1273, 2008;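 active = inhibition above the mean plus 3 SD, with well images judged a real hit on visual review, cut at about 60% in these data, passing the limit was not always enough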
Hsp70 activator: Hsp70 transcriptional activators, primary screen, cell-based, HeLa, Hsp70 promoter luciferase, luminescence, 10 µM; HeLa Hsp70 promoter luciferase reporter; scaled: vehicle 0, proteasome-inhibitor control 100%; activation, % at 10 µM; 0.04% of 200,000 active;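 active = activation above the mean across all tested compounds plus 3 SD, cutoff set per campaign, cut at about 5.5% in these data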;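 also: 100% = MG132 at 30 µM as the positive control and 0% = DMSO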
RBBP9 inhibitor: human RBBP9 inhibitors, primary screen, biochemical, fluorescence polarization, FP-Rh probe, HTS; recombinant RBBP9; inhibition, % at 7.94 µM; 0.2% of 220,000 active; AID 1515, 2009;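 active = inhibition above the campaign mean of all tested compounds plus 3 SD, cut at about 14% in these data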;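 also: plate controls were DMSO wells with RBBP9 for no effect and wells lacking RBBP9 protein for full effect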
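Test system: recombinant human RBBP9; Timing: 30 min then 45 min, 25 °C; Detection: fluorescence polarization; Control set: RBBP9 with DMSO as uninhibited control, no-protein wells as full inhibition; Compound dosing: one concentration, 7.94 µM nominal, 0.794% DMSO; Probe or stimulus: FP-Rh activity-based probe, 375 nM before mixing.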
Insulin prom up: insulin promoter activators in MIN6 cells, imaging, high-content screening, mouse beta cells | z-score at 5 µM | 0.3% of 190,000 active | MIN6 insulin promoter-GFP reporter; stronger effect = higher value;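 active = z-score above 3 at 5 µM with at least 500 cells counted in the well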
Wee1 stabilizer: Wee1 degradation inhibitors, primary screen, cell-based, HeLa, Wee1K328M-luciferase, luminescence; Wee1-like protein kinase (Homo sapiens), P30291; HeLa Luc-Wee1K328M stability; 100% = proteasome inhibitor MG132 effect; reporter increase, % at 5 µM; 1.2% of 220,000 active;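 active = activation above the mean of all tested compounds plus 3 SD, set per screening run, cut at about 8.8% in these data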;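 also: cells exposed to compound for 20 h before luminescence read; 0% = DMSO alone and 100% = MG132 at 30 µM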
Target sequence (P30291 whole entry K328M): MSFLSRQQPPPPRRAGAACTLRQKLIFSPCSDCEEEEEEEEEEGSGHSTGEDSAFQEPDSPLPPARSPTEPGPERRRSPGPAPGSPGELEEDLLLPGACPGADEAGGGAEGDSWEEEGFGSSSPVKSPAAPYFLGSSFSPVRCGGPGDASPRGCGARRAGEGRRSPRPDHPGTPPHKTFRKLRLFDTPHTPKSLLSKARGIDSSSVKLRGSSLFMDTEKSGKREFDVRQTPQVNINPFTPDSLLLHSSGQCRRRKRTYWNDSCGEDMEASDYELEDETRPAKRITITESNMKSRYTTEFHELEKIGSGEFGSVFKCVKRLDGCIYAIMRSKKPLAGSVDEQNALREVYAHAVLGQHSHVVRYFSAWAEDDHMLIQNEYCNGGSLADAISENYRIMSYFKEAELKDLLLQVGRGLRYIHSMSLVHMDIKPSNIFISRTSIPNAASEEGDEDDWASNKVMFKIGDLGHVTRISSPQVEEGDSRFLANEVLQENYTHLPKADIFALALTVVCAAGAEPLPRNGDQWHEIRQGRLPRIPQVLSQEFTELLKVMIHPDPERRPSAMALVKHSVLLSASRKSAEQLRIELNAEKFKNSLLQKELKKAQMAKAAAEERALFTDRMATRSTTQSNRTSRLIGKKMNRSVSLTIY
Mdm2 ligase inh: MDM2-luciferase reporter signal enhancers, primary screen, MDM2 E3 ligase inhibitor project, cell-based, luminescence, 1536-well. signal enhancement, % at 5 µM. 0.11% of 210,000 active. cell-based MDM2 ubiquitination luciferase reporter, 2 h; 0 = plate control, 100 = twice control, blank-subtracted. E3 ubiquitin-protein ligase Mdm2 (Homo sapiens), Q00987. AID 1230, 2008;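 active = signal enhancement of 30% or more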;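 also: luminescence tracks abundance of the self-degrading MDM2-luciferase fusion protein; higher signal means inhibition of MDM2 E3 ligase activity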
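system = mammalian cells stably expressing self-ubiquitinating, self-degrading MDM2 E3–luciferase fusion | quantity = 2000 cells per well seeded | incubation = 4 h cell settling then 2 h compound exposure, 37 °C | signal = SteadyLite luminescence, 15 min reagent step | benchmarks = plate control and blank wells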
Starred values were filed as active, the others as inactive; i = inactive; x = no result shown; ! = not confirmed by another sample. Only some compounds are listed: those with a hit (about 2.2% of all), similar ones and a draw of the others.

SMILES | INS promoter inh | Hsp70 activator | RBBP9 inhibitor | Insulin prom up | Wee1 stabilizer | Mdm2 ligase inh
COC(=O)/C(=C\Nc1ccc(Oc2ccc(F)cc2F)nc1)NC(=O)c1ccccc1 | x | x | -5 | 0.57 | 2 | -6
CCOC(=O)/C(C#N)=C/c1c[nH]c2ccccc12 | -60 | 0 | -3 | 0.14 | 10*! | -15
Cc1ccc(C2C(=O)N(C3CCC(C)CC3)CC(=O)N2C2CCCC2)cc1 (stereo not given) | 68* | 0 | 1 | x | -1 | -3
CC1CCCCC1NC(=O)COC(=O)CNC(=O)c1cccc(F)c1 (stereo not given) | x | 0 | 7 | 0.26 | -4 | -5
O=C(Cn1c(-c2cscn2)nc2ccccc21)Nc1ccc2ccccc2c1 | -7 | 0 | -11 | -0.53 | 11* | -16
C=CCc1cccc(/C=N/NC(=O)c2ccccc2Br)c1O | x | 0 | -8 | -1.6 | 1 | -10
CCCCOC(=O)c1sc2nc(C)cc(C)c2c1N | x | x | -4 | -1.4 | 3 | -7
CC(C)(C)NC(=O)COC(=O)/C=C/c1ccc(F)cc1 | x | 0 | -6 | 0.1 | -1 | -5
CCCCNC(=O)Cn1cnc([N+](=O)[O-])n1 | x | 0 | -8 | 0 | -4 | 2
CC(CC(=O)Nc1cccnc1)c1ccccc1 (stereo not given) | x | 0 | -2 | 0.19 | 3 | -11
CCOC(=O)C(=CNc1ccc(-c2ccco2)c(Cl)c1)C(=O)OCC | x | x | -8 | -0.21 | 1 | -8
Cc1ccc(NC(=O)COC(=O)CN2C(=O)NC(C)(C)C2=O)cc1S(=O)(=O)N1CCOCC1 | 79* | 0 | -2 | 0.18 | 0 | -8
C#CCOCCOCCOCCNc1nc(N2CCN(C(=O)[C@H]([C@@H](C)CC)n3cc([C@@H](N)CC(C)C)nn3)CC2)nc(N2CCN(C(=O)[C@H](CCCCN)n3cc([C@@H](N)CO)nn3)CC2)n1 | x | 0 | 4 | -1.2 | 9.2* | x
C[N+]1(CCC(=O)c2ccccc2)CCCCC1 | 64* | -1 | -4 | 0.48 | 0 | -8
O=C(Nc1ccc(Cl)cc1)N(Cc1cccnc1)Cc1ccco1 | 11 | 0 | 5 | -0.4 | -2 | -1
CCN(CC)c1ccc(/C=C/c2cc(-c3ccccc3)c3ccccc3n2)cc1 | x | x | -9 | 15* | 2 | 2
O=S(=O)(Cc1ccccc1Cl)NCc1ccccc1 | 0 | 0 | -9 | x | -1 | 3
CCC(C(=O)NC1CCCCC1)N(Cc1cccs1)C(=O)c1snc(C(N)=O)c1N (stereo not given) | x | 0 | 2 | -0.69 | 9.8* | -2
CC(C)CSC1=NSC2=NC(=O)/C(=C\c3cccs3)C(=N)N12 | -24 | 0 | -11 | 0.63 | 5 | 12
Nc1c(C(=O)NC2CCCC2)sc2nc(-c3cccs3)ccc12 | -53 | 0 | -4 | 3.9* | 1 | -12
O=C(CSc1ncnc2ccccc12)NCC(=O)c1ccccc1 | 36 | 0 | 1 | x | 10* | -7
CN(C)c1oc(-c2ccccc2Cl)nc1C#N | -8 | 0 | 7 | -0.34 | 1 | 32*
CCN(CC)C(=O)C(=O)c1cn(CCOc2ccccc2)c2ccccc12 | 16 | 0 | 8 | -0.02 | -1 | -27
COc1cccc(/C=C/C(=C2/C(=O)N(c3ccccc3)N=C2C)c2ccccc2)c1OC | x | 0 | -1 | -0.3 | 5 | 8
Cc1cc(C)n2nc(SCc3nnc(-c4ccccc4Br)o3)nc2n1 | 17 | 0 | 0 | 0.16 | 1 | -1
CC(C)Nc1nnc(SCC(=O)NCc2ccc3c(c2)OCO3)s1 | -67 | 0 | -4 | 0.09 | -2 | -2
Cn1c(C(=O)N2CCN(Cc3ccc4c(c3)OCO4)CC2)cc2sccc21 | 27 | 0 | 4 | x | 5 | -9
Nc1ccc2nc(SCC(=O)N3CCOCC3)sc2c1 | 80* | 0 | -5 | 1.2 | -2 | 1
COc1ccc(OC)c(C2SCCN2S(C)(=O)=O)c1 (stereo not given) | 10 | 0 | -4 | -0.41 | -1 | 1
CCCCNC(=S)NC(=O)c1ccc(Cl)cc1Cl | x | 0 | -2 | 3.1* | -3 | -8
